# Experimental data from ChEMBL document CHEMBL4011658 (J Med Chem, 2017).
# Active and inactive are the calls of the source. The rule behind the calls is not given here. Residues, ends and D or L forms follow the SMILES beside them. *: point of attachment. Boc = CC(C)(C)OC(=O)*
# Tests used:
# [1] = Selectivity index, ratio of cytotoxicity against pig LLC-PK1 cells to IC50 for Cryptococcus neoformans ATCC 90113; assay type: toxicity, cell-based; conditions: read-out: Selectivity Index
# [2] = Selectivity index, ratio of cytotoxicity against human SKOV3 cells to IC50 for Cryptococcus neoformans ATCC 90113; assay type: toxicity, cell-based; conditions: read-out: Selectivity Index
# [3] = Selectivity index, ratio of cytotoxicity against human SK-MEL cells to IC50 for Cryptococcus neoformans ATCC 90113; assay type: toxicity, cell-based; conditions: read-out: Selectivity Index
# BT-549 = test: Cytotoxicity against human BT549 cells assessed as reduction in cell viability after 48 hrs by neutral red uptake assay; assay type: cell-based; conditions: bt-549, 48 h
# Method in brief: (§1)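 Cells seeded at 25 000 per well and grown 24 h to confluence, then exposed to peptides up to 10 μg/mL for 48 h; viability by modified neutral red uptake; doxorubicin positive control, DMSO negative control.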
# [4] = Selectivity index, ratio of cytotoxicity against pig LLC-PK1 cells to IC50 for Staphylococcus aureus ATCC 29213; assay type: toxicity, cell-based; conditions: read-out: Selectivity Index
# Method in brief: (§2)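 Selectivity index is the ratio CTX/IC50. For CTX, cells were seeded at 25 000 per well and grown 24 h, then exposed to peptide up to 10 μg/mL for 48 h, with viability by neutral red uptake. […] The inoculum was 5 × 10^5 CFU/mL, with OD530 read before and after incubation.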
# LLC-PK1 = test: Cytotoxicity against pig LLC-PK1 cells assessed as reduction in cell viability after 48 hrs by neutral red uptake assay; assay type: cell-based, Sus scrofa; conditions: llc-pk1, 48 h; method in brief: as §1
# [5] = Selectivity index, ratio of cytotoxicity against human SK-MEL cells to IC50 for Staphylococcus aureus ATCC 29213; assay type: toxicity, cell-based; conditions: read-out: Selectivity Index; method in brief: as §2
# Candida = test: Antifungal activity against Candida; assay type: functional
# Escherichia coli = test: Antibacterial activity against Escherichia coli ATCC 35218 after 16 to 20 hrs by alamar blue dye based CLSI method; assay type: functional
# [6] = Selectivity index, ratio of cytotoxicity against human BT549 cells to IC50 for Staphylococcus aureus ATCC 29213; assay type: toxicity, cell-based; conditions: read-out: Selectivity Index; method in brief: as §2
# [7] = Selectivity index, ratio of cytotoxicity against African green monkey VERO cells to IC50 for Cryptococcus neoformans ATCC 90113; assay type: toxicity, cell-based; conditions: read-out: Selectivity Index
# SK-MEL = test: Cytotoxicity against human SK-MEL cells assessed as reduction in cell viability after 48 hrs by neutral red uptake assay; assay type: cell-based; method in brief: as §1
# Cryptococcus neoformans [8] = test: Antifungal activity against Cryptococcus neoformans ATCC 90113 after 70 to 74 hrs by alamar blue dye based CLSI method; assay type: functional
# [9] = Selectivity index, ratio of cytotoxicity against human BT549 cells to IC50 for Cryptococcus neoformans ATCC 90113; assay type: toxicity, cell-based; conditions: read-out: Selectivity Index
# [10] = Selectivity index, ratio of cytotoxicity against human SKOV3 cells to IC50 for Staphylococcus aureus ATCC 29213; assay type: toxicity, cell-based; conditions: read-out: Selectivity Index; method in brief: as §2
# [11] = Selectivity index, ratio of cytotoxicity against African green monkey VERO cells to IC50 for Staphylococcus aureus ATCC 29213; assay type: toxicity, cell-based; conditions: read-out: Selectivity Index; method in brief: as §2
# Aspergillus = test: Antifungal activity against Aspergillus; assay type: functional
# Vero = test: Cytotoxicity against African green monkey Vero cells assessed as reduction in cell viability after 48 hrs by neutral red uptake assay; assay type: cell-based; conditions: chlorocebus sabaeus; method in brief: as §1
# SK-OV-3 = test: Cytotoxicity against human SKOV3 cells assessed as reduction in cell viability after 48 hrs by neutral red uptake assay; assay type: cell-based; conditions: sk-ov-3, 48 h; method in brief: as §1
# Staphylococcus aureus [12] = test: Antibacterial activity against methicillin-resistant Staphylococcus aureus ATCC 33591 after 16 to 20 hrs by alamar blue dye based CLSI method; assay type: functional
# Staphylococcus aureus [13] = test: Antibacterial activity against Staphylococcus aureus ATCC 29213 after […] hrs by alamar blue dye based CLSI method; assay type: functional
# Cryptococcus neoformans [14] = test: Antifungal activity against Cryptococcus neoformans ATCC 350 after 70 to 74 hrs by alamar blue dye based CLSI method; assay type: functional
# [15] = Selectivity index, ratio of cytotoxicity against pig LLC-PK1 cells to IC50 for methicillin-resistant Staphylococcus aureus ATCC 33591; assay type: toxicity, cell-based; conditions: read-out: Selectivity Index
# Method in brief: (§3)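 Selectivity index is the ratio CTX/IC50. For CTX, cells were seeded at 25 000 per well and grown 24 h, then given peptide up to 10 μg/mL for 48 h, with neutral red uptake read-out. […] OD530 was read before and after 16−20 h at 35 °C.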
# [16] = Selectivity index, ratio of cytotoxicity against human SKOV3 cells to IC50 for methicillin-resistant Staphylococcus aureus ATCC 33591; assay type: toxicity, cell-based; conditions: read-out: Selectivity Index; method in brief: as §3
# [17] = Selectivity index, ratio of cytotoxicity against human SK-MEL cells to IC50 for methicillin-resistant Staphylococcus aureus ATCC 33591; assay type: toxicity, cell-based; conditions: read-out: Selectivity Index; method in brief: as §3
# [18] = Selectivity index, ratio of cytotoxicity against African green monkey VERO cells to IC50 for methicillin-resistant Staphylococcus aureus ATCC 33591; assay type: toxicity, cell-based; conditions: read-out: Selectivity Index; method in brief: as §3
# [19] = Selectivity index, ratio of cytotoxicity against human BT549 cells to IC50 for methicillin-resistant Staphylococcus aureus ATCC 33591; assay type: toxicity, cell-based; conditions: read-out: Selectivity Index; method in brief: as §3
# Cryptococcus neoformans [20] = test: Induction of membrane permeabilization in Cryptococcus neoformans ATCC 350 after 1 hr using FITC labeled compound by confocal microscopic analysis; assay type: functional
# Cryptococcus neoformans [21] = test: Fungicidal activity against Cryptococcus neoformans ATCC 350 at 0.89 ug/ml after 4 hrs by time kill assay; assay type: functional
# Cryptococcus neoformans [22] = test: Fungicidal activity against Cryptococcus neoformans ATCC 350 at antifungal MIC after 4 hrs by time kill assay; assay type: functional
SMILES,selectivity ratio [1],selectivity ratio [2],selectivity ratio [3],Activity (BT-549),selectivity ratio [4],Activity (LLC-PK1),selectivity ratio [5],Activity (Candida),Activity (Escherichia coli),selectivity ratio [6],selectivity ratio [7],Activity (SK-MEL),IC50 (Cryptococcus neoformans [8]),MFC (Cryptococcus neoformans [8]),MIC (Cryptococcus neoformans [8]),selectivity ratio [9],selectivity ratio [10],Activity (Aspergillus),Activity (Vero),Activity (SK-OV-3),other results
CC(C)(C)OC(=O)N[C@@H](Cc1c[nH]c(-c2ccccc2)n1)C(=O)N[C@@H](Cc1c[nH]c2ccccc12)C(=O)N[C@@H](Cc1c[nH]c(-c2ccccc2)n1)C(=O)NCc1ccccc1,> 7.1,> 7.1,> 7.1,> 10 µg/mL,> 1.3,> 10 µg/mL,> 1.3,inactive,inactive,> 1.3,> 7.1,> 10 µg/mL,1.4 µg/mL,2.5 µg/mL,2.5 µg/mL,> 7.1,> 1.3,inactive,> 10 µg/mL,> 10 µg/mL,selectivity ratio [11]: > 1.3; IC50 (Staphylococcus aureus [12]): 10.5 µg/mL; MBC (Staphylococcus aureus [12]): > 20 µg/mL; MIC (Staphylococcus aureus [12]): > 20 µg/mL; IC50 (Staphylococcus aureus [13]): 7.6 µg/mL; MBC (Staphylococcus aureus [13]): > 20 µg/mL; MIC (Staphylococcus aureus [13]): > 20 µg/mL
OC(Cn1cncn1)(Cn1cncn1)c1ccc(F)cc1F [FLUCONAZOLE],–,–,–,–,–,–,–,–,–,–,–,–,–,–,–,–,–,–,–,–,MIC (Cryptococcus neoformans [14]): 9.57 µg/mL
COC(=O)[C@H](Cc1c[nH]c(-c2ccc(C(C)(C)C)cc2)n1)NC(=O)[C@H](Cc1c[nH]c2ccccc12)NC(=O)[C@@H](N)Cc1c[nH]c(-c2ccc(C(C)(C)C)cc2)n1,> 12,> 12,> 12,> 10 µg/mL,> 2.3,> 10 µg/mL,> 2.3,inactive,inactive,> 2.3,> 12,> 10 µg/mL,0.83 µg/mL,1.25 µg/mL,1.25 µg/mL,> 12,> 2.3,inactive,> 10 µg/mL,> 10 µg/mL,selectivity ratio [15]: > 1.49; selectivity ratio [16]: > 1.49; selectivity ratio [17]: > 1.49; selectivity ratio [18]: > 1.49; selectivity ratio [11]: > 2.3; IC50 (Staphylococcus aureus [12]): 6.71 µg/mL; MBC (Staphylococcus aureus [12]): > 20 µg/mL; MIC (Staphylococcus aureus [12]): > 20 µg/mL; IC50 (Staphylococcus aureus [13]): 4.33 µg/mL; MBC (Staphylococcus aureus [13]): > 20 µg/mL; MIC (Staphylococcus aureus [13]): 10 µg/mL; selectivity ratio [19]: > 1.49
N[C@@H](Cc1c[nH]c(-c2ccccc2)n1)C(=O)N[C@@H](Cc1c[nH]c2ccccc12)C(=O)N[C@@H](Cc1c[nH]c(-c2ccccc2)n1)C(=O)NCc1ccccc1,–,–,–,> 10 µg/mL,–,> 10 µg/mL,–,inactive,inactive,–,–,> 10 µg/mL,> 20 µg/mL,–,–,–,–,inactive,> 10 µg/mL,> 10 µg/mL,Activity (Cryptococcus neoformans [20]): inactive
C[C@@H]1[C@H](O)[C@@H](C)/C=C/C=C/C=C/C=C/C=C/C=C/C=C/[C@H](O[C@@H]2O[C@H](C)[C@@H](O)[C@H](N)[C@@H]2O)C[C@@H]2O[C@](O)(C[C@@H](O)C[C@@H](O)[C@H](O)CC[C@@H](O)C[C@@H](O)CC(=O)O[C@H]1C)C[C@H](O)[C@H]2C(=O)O [AMPHOTERICIN B],–,–,–,–,–,–,–,–,–,–,–,–,–,1.25 µg/mL,1.25 µg/mL,–,–,–,–,–,MIC (Cryptococcus neoformans [14]): 0.89 µg/mL; Activity (Cryptococcus neoformans [21]): Active
CC(C)(C)c1ccc(-c2nc(C[C@H](NC(=O)[C@H](Cc3c[nH]c4ccccc34)NC(=O)[C@@H](N)Cc3c[nH]c(-c4ccc(C(C)(C)C)cc4)n3)C(=O)NCc3ccccc3)c[nH]2)cc1,> 3.8,> 3.8,> 3.8,> 10 µg/mL,> 2.68,> 10 µg/mL,> 2.68,inactive,inactive,> 2.68,> 3.8,> 10 µg/mL,2.6 µg/mL,5 µg/mL,5 µg/mL,> 3.8,> 2.68,inactive,> 10 µg/mL,> 10 µg/mL,selectivity ratio [15]: > 1.49; selectivity ratio [16]: > 1.49; selectivity ratio [17]: > 1.49; selectivity ratio [18]: > 1.49; selectivity ratio [11]: > 2.68; IC50 (Staphylococcus aureus [12]): 6.7 µg/mL; MBC (Staphylococcus aureus [12]): > 20 µg/mL; MIC (Staphylococcus aureus [12]): > 20 µg/mL; IC50 (Staphylococcus aureus [13]): 3.72 µg/mL; MBC (Staphylococcus aureus [13]): 20 µg/mL; MIC (Staphylococcus aureus [13]): 10 µg/mL; selectivity ratio [19]: > 1.49
COC(=O)[C@H](Cc1c[nH]cn1)NC(=O)[C@H](Cc1c[nH]c2ccccc12)NC(=O)[C@H](Cc1c[nH]cn1)NC(=O)OC(C)(C)C (Boc-His-Trp-His-OMe),–,–,–,> 10 µg/mL,–,> 10 µg/mL,–,inactive,inactive,–,–,> 10 µg/mL,> 20 µg/mL,–,–,–,–,inactive,> 10 µg/mL,> 10 µg/mL,Activity (Cryptococcus neoformans [22]): inactive
